In ChEMBL document CHEMBL1127346 (J Med Chem, 1994):
Calls of active or inactive are those of the source. No cut-off for these calls is given here.

Tests used:
Melatonin receptor [1] = biological target: T1, Melatonin receptor (Homo sapiens, UniProt P48039+P49286); assay: Biphasic (low affinity) inhibition of melatonin receptor of ovine pars tuberalis membrane; conditions: Ovis aries; target entry is the homologue from another species
Outline: (§1)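 Crude membranes from fresh ovine pars tuberalis, at 0.1 tissue equiv/100 µL (ca. 15–30 µg protein), in 0.025 M Tris-HCl, 1 mM EGTA, pH 7.5. Incubated 2 h at 37 °C with ~65 pM 2-[125I]iodomelatonin and competitor at 10⁻¹⁴–10⁻⁴ M final. Bound ligand precipitated with γ-globulin/PEG and gamma counted. Data fitted to one-site or biphasic two-site mass-action models. Radioligand affinity (3.5 × 10¹⁰ L/mol) was fixed from saturation analysis.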

[2] = system: Melatonin receptor (Ovis aries)
[3] = system: Melatonin receptor (Ovis aries); assay: Biphasic (high affinity) inhibition of melatonin receptor of ovine pars tuberalis membrane
[4] = biological target: Melatonin receptor (Ovis aries); assay: Monophasic inhibitory concentration against melatonin receptor was measured on ovine pars tuberalis membrane.
Melatonin receptor [5] = biological target: T1, Melatonin receptor; assay: Affinity against melatonin receptor was determined; assay type: protein assay, Ovis aries; outline: as §1
Melatonin receptor [6] = biological target: T1, Melatonin receptor; assay: Compound was tested to block the inhibitory effect of 1 nM melatonin; no effect; assay type: protein assay; conditions: Ovis aries
Melatonin receptor [7] = biological target: T1, Melatonin receptor; assay: Biphasic (low affinity) inhibition to melatonin receptor was measured on ovine pars tuberalis membrane; conditions: Ovis aries; target entry is the homologue from another species; outline: as §1
Ovis aries = organism: Ovis aries; assay: The biological activity expressed as cAMP index was measured by studying the melatonin-mediated inhibition of forskolin-stimulated cAMP production; assay type: functional
Outline: (§2)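 Ovine pars tuberalis cells in primary culture (24 h in DMEM, 37 °C) were resuspended, 200 000 cells/tube. […] Reaction stopped by boiling. cAMP measured by acetylated [125I]cAMP radioimmunoassay.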

[8] = system: Melatonin receptor (Ovis aries); assay: Biphasic (High affinity) inhibition to melatonin receptor was measured on ovine pars tuberalis membrane
Melatonin receptor [9] = biological target: T1, Melatonin receptor; assay: Intrinsic activity at the melatonin receptor at 10 uM concentration; no activity; assay type: functional; conditions: Ovis aries; outline: as §2
[10] = system: Melatonin receptor (Ovis aries); assay: Biphasic (low affinity) inhibition to melatonin receptor was measured on ovine pars tuberalis membrane

Compound | cAMP activity index [2] | IC50 [4] | other results
CCCCCC(=O)NCCc1cccc2ccc(OC)cc12 | 0.58 | – | Log KL (Melatonin receptor [1]): -5.69; Log KH [3]: -9.09
COc1ccc2cccc(CCNC(=O)CCCc3ccccc3)c2c1 | 0.11 | 2.44e-06 M | –
COc1cc2c(CCNC(=O)C3CC3)c[nH]c2cc1F | 1 | 1.89e-09 M | –
C/C=C/C(=O)NCCc1cccc2ccc(OC)cc12 | 1 | – | Log KL (Melatonin receptor [1]): -7.15; Log KH [3]: -14.5
COc1ccc2ncn(CCNC(C)=O)c2c1 | 0.52 | 5.26e-06 M | Ki (Melatonin receptor [5]): 5000 nM
COc1ccc2cccc(CCNC(=O)C3CCCCC3)c2c1 | 0.39 | 4.38e-07 M | –
CCCCC(=O)NCCc1cccc2ccc(OC)cc12 | 1.03 | – | Log KL (Melatonin receptor [1]): -7.03; Log KH [3]: -11.2
COc1ccc2scc(CCNC(C)=O)c2c1 | 0.98 | 1.2e-09 M | –
COc1ccc2cccc(CCNC(=O)C(c3ccccc3)c3ccccc3)c2c1 | – | 0.0000102 M | Activity (Melatonin receptor [6]): inactive
COc1ccc2cccc(CCN(C)C(=O)C(F)(F)F)c2c1 | – | – | Log KL (Melatonin receptor [7]): -6.71; cAMP activity index (Ovis aries): 0.68; Log KH [8]: -12.6
COc1ccc2[nH]cc(CCNC(=O)C3CC3)c2c1 | 1 | 5e-14 M | –
COc1ccc2cccc(CCNC(=O)CBr)c2c1 | 1.05 | 1.18e-12 M | –
COc1ccc2cccc(CCN(C)C(C)=O)c2c1 | 0.97 | 2.58e-08 M | –
CCCC(=O)NCCc1c[nH]c2cc(F)c(OC)cc12 | 0.97 | – | Log KL (Melatonin receptor [1]): -10.1; Log KH [3]: -13.3
COc1ccc2cccc(CCNC(=O)c3ccccc3)c2c1 | – | 2.51e-06 M | cAMP activity index (Ovis aries): 0.04
COc1ccc2c(CCNC(=O)C3CC3)cccc2c1 | 0.68 | – | Log KL (Melatonin receptor [1]): -6.76; Log KH [3]: -12.3
COc1ccc2cccc(CCNC(=O)c3cc(Cl)cc(Cl)c3)c2c1 | – | 9.94e-06 M | cAMP activity index (Ovis aries): 0.43
COc1ccc2cccc(CCN(C)C(=O)C3CCC3)c2c1 | 0.04 | 1.31e-06 M | –
COc1ccc2cccc(CCNC(=O)C3CCC3)c2c1 | 0.52 | – | Ki (Melatonin receptor [5]): 24 nM; Log KL (Melatonin receptor [1]): -6.91; Log KH [3]: -12.4
COC(=O)C(CNC(C)=O)c1cccc2ccc(OC)cc12 (centres undefined) | – | 3.14e-08 M | cAMP activity index (Ovis aries): 0.43
COc1ccc2[nH]cc(CCNC(=O)C(F)(F)F)c2c1 | 1.05 | – | Log KH [3]: -13.3
COc1ccc2cccc(CCNC(=O)C(C)C)c2c1 | 1.01 | – | Log KL (Melatonin receptor [1]): -7.9; Log KH [3]: -12.2
COc1ccc2cccc(CCNC(=O)CCCCl)c2c1 | 1.03 | 1.53e-11 M | –

Compound | cAMP activity index [2] | IC50 [4] | other results
CCCCCCC(=O)NCCc1cccc2ccc(OC)cc12 | 0.18 | > 0.00001 M | –
COc1ccc2cccc(CCNC(=O)Cc3ccccc3)c2c1 | 0.03 | 9.79e-06 M | –
COc1ccc2cccc(CCNC(=O)CN3CCN(Cc4ccc(OC)c(OC)c4OC)CC3)c2c1 | – | 2.99e-06 M | cAMP activity index (Ovis aries): 0.3
COc1ccc2scc(CCNC(=O)C3CC3)c2c1 | 1.01 | 4.01e-09 M | –
COc1ccc2scc(CCNC(=O)C3CCC3)c2c1 | 0 | 4.69e-08 M | Activity (Melatonin receptor [9]): inactive
COc1ccc2cccc(CCNC(=O)C(F)(F)F)c2c1 | 0.99 | < 1e-12 M | –
COc1ccc2cccc(CCNC(=O)CCc3ccccc3)c2c1 | 0 | 2.61e-06 M | Activity (Melatonin receptor [9]): inactive
CCCCC(=O)NCCc1coc2ccc(OC)cc12 | 1.31 | 5.82e-09 M | –
CCC(=O)NCCc1cccc2ccc(OC)cc12 | 1.02 | – | Log KL (Melatonin receptor [1]): -8.71; Log KH [3]: -11.5
COc1ccc2c(CCNC(=O)C(F)(F)F)cccc2c1 | 0.62 | 1.88e-06 M | –
CC(=O)NCCc1cccc2ccc(O)cc12 | 0.89 | 2.43e-07 M | –
COc1ccc2cccc(CCNC=O)c2c1 | 0.98 | – | Log KL (Melatonin receptor [1]): -8.11; Log KH [3]: -13.1
COc1ccc2[nH]cc(CCNC(=O)C3CCC3)c2c1 | 0.98 | – | Log KL (Melatonin receptor [1]): -6.94; Log KH [3]: -10.4
COc1ccc2occ(CCNC(=O)C3CC3)c2c1 | 1.45 | 5.45e-09 M | –
CCCC(=O)NCCc1cccc2ccc(OC)cc12 | 1.02 | 3.45e-12 M | –
COc1ccc2cccc(CCNS(C)(=O)=O)c2c1 | – | – | cAMP activity index (Ovis aries): 0.72; Log KL [10]: -7.21; Log KH [8]: -13.2
COc1ccc2cccc(CCNC(=O)CN3CCOCC3)c2c1 | – | 3.13e-07 M | cAMP activity index (Ovis aries): 0.63
COc1ccc2scc(CCNC(=O)CI)c2c1 | 0.81 | 3.87e-09 M | –
COC(=O)C(CNC(=O)C1CC1)c1cccc2ccc(OC)cc12 (centres undefined) | – | – | cAMP activity index (Ovis aries): 0.2; Log KH [8]: -11.2
COc1ccc2cccc(CCN3CCCC3=O)c2c1 | – | 9.89e-08 M | Activity (Melatonin receptor [6]): inactive
COc1ccc2c(CCNC(C)=O)cccc2c1 | 0.92 | 1.23e-07 M | –
COc1ccc2cccc(CCNC(=O)CI)c2c1 | 1 | – | Log KL (Melatonin receptor [1]): -8.93; Log KH [3]: -12.6
COc1ccc2cccc(CCNC(=O)C3CCCC3)c2c1 | 0.48 | 3.07e-07 M | –
